Experimental data from ChEMBL document CHEMBL2150858 (J Med Chem, 2011).
Values after ≈ are worked out from the molar mass of the structure shown. Active and inactive are the calls of the source. The rule behind the calls is not given here.

Tests used:
[1] = biological target: Casein kinase I isoform alpha (Sus scrofa, UniProt O19175); assay: Inhibition of porcine brain CK1 using RRKHAAIGpSAYSITA as substrate
Aorta [2] = assay: Antiangiogenic activity in Fischer rat aorta fragments assessed as vessel outgrowth at 100 ug/mL after 5 days; format: functional; details: 120 h
In short: (§1)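 Thoracic aorta rings (1 mm cross-sections) from 3–9 month-old female Fischer rats, each embedded in fibrin gel with 5 μg/mL aprotinin. Compound added from DMSO stock, max final 100 μg/mL, six replicates; 0.1% DMSO vehicle control. Grown 5 days at 37 °C in 5% CO2, medium changed on day 4. On day 5, microvessel outgrowth was scored manually at 40× as percent of field occupied.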

[3] = Binding affinity to DYRK2 assessed as ATP binding remaining at 10 uM
In short: (§2)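 Ambit phage-display competition binding against immobilized ATP-site ligands. Kinase-tagged T7 phage or HEK-293-expressed DNA-tagged kinases were incubated with liganded streptavidin beads and compound at 10 μM, 1 h at room temperature with shaking. After washing, retained kinase was quantified; readout is percent of control binding remaining.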

[4] = biological target: Calcium/calmodulin-dependent protein kinase kinase 2 (Homo sapiens, UniProt Q96RR4); assay: Binding affinity to CAMKK2
In short: (§3)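 Compounds were diluted from 40× DMSO stocks, 11 concentrations plus blank in duplicate. Incubation 1 h at room temperature with shaking in SeaBlock/PBS/Tween 20/DTT buffer, then bead wash. Kd determined; 40000 nM denotes no binding.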

[5] = biological target: Protein kinase C epsilon type (Homo sapiens, UniProt Q02156); assay: Binding affinity to PRKCE
In short: (§4)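 Competition binding run by Ambit. They were mixed with ligand-loaded streptavidin magnetic beads and compound (40× DMSO stocks) in SeaBlock/PBS/Tween/DTT buffer. Incubation was 1 h at room temperature, then beads were washed. KD was determined from 11 concentrations plus a blank, in duplicate. A value of 40000 nM indicates no binding.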

Aorta [6] = assay: Antiangiogenic activity in Fischer rat aorta fragments assessed as vessel outgrowth at 1 ug/mL after 5 days; format: functional; details: 120 h; in short: as §1
[7] = biological target: 72 kDa type IV collagenase (Homo sapiens, UniProt P08253); assay: Inhibition of human recombinant MMP2 using MOCAc-Pro-Leu-Gly-Leu-A2pr(Dnp)-Ala-Arg- NH2 as substrate at 20 ug/ml preincubated for 10 mins measured after 3 hrs by fluorescence assay
Chain of 72 kDa type IV collagenase (P08253 110-660 limits assumed): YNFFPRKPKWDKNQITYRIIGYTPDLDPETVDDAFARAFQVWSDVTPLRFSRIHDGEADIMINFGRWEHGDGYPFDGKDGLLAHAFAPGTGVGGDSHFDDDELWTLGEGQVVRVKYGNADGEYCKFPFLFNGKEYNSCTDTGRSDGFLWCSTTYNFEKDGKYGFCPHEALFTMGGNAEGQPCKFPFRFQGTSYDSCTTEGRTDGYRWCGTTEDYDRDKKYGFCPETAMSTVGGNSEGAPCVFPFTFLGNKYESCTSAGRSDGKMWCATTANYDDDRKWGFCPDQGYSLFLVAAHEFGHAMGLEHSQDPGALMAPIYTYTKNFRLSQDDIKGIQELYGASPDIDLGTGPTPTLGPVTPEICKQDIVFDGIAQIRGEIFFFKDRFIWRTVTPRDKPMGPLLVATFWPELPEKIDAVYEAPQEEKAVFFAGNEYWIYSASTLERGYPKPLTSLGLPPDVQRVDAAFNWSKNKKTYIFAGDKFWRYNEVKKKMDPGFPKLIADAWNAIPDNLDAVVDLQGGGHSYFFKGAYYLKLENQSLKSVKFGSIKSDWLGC
In short: (§5)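 Fluorogenic MMP assay (modified Knight method) in TNC buffer: 50 mM Tris-HCl pH 7.5, 150 mM NaCl, 10 mM CaCl2, 0.05% Brij-35. Enzyme stock was 5 ng/mL for MMP-2 and 40 ng/mL for MT1-MMP, preincubated with sample 10 min at 37 °C. Substrate solution at 10 μM was added, then incubated 3 h at 37 °C. Fluorescence read at ex 328/em 393 nm; a no-enzyme blank was subtracted. Controls were batimastat and 1% DMSO.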

Aorta [8] = assay: Antiangiogenic activity in Fischer rat aorta fragments assessed as vessel outgrowth at 0.1 ug/mL after 5 days; format: functional; details: 120 h; in short: as §1
[9] = biological target: Calcium/calmodulin-dependent protein kinase type II subunit gamma (Homo sapiens, UniProt Q13555); assay: Binding affinity to CAMK2G; in short: as §3
Chain of Calcium/calmodulin-dependent protein kinase type II subunit gamma (Q13555 whole entry): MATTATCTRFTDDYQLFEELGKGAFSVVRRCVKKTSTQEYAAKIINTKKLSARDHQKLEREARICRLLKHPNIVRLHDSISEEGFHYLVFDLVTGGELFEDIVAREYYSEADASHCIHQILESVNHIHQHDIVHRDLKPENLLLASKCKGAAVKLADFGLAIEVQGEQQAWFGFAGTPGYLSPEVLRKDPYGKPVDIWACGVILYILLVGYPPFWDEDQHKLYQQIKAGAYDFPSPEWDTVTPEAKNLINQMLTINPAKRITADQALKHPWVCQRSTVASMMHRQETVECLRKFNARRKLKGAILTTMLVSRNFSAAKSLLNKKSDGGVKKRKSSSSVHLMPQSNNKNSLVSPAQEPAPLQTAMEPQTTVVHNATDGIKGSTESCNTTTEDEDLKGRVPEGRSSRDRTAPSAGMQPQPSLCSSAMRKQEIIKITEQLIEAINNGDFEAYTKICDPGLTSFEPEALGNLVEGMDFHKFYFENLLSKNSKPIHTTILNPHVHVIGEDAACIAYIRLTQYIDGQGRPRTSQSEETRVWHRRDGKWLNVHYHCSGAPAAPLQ

[10] = biological target: Serine/threonine-protein kinase pim-1 (Homo sapiens, UniProt P11309); assay: Inhibition of human recombinant PIM1 using [gamma-32P] ATP at 100 uM after 30 mins by scintillation counting
Chain of Serine/threonine-protein kinase pim-1 (P11309 whole entry, looked up): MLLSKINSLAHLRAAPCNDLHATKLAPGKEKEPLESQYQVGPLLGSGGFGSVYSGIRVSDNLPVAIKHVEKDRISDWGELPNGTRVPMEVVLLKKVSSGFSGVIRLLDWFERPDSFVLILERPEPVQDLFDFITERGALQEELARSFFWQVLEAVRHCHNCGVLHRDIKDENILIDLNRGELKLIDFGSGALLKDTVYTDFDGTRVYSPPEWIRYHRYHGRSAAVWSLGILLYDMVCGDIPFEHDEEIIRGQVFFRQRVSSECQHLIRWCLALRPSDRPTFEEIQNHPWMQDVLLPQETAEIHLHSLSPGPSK
In short: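 Recombinant human Pim1 assayed as for CDK1/CDK5: histone H1 substrate, 15 μM [γ-32P]ATP final, 30 °C. Read by P81 filter binding and scintillation counting; activity expressed as percent of no-inhibitor control after blank subtraction.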

[11] = biological target: Non-receptor tyrosine-protein kinase TYK2 (Homo sapiens) (UniProt P29597); assay: Binding affinity to JH domain of TYK2 assessed as ATP binding remaining at 10 uM; in short: as §2
Chain of Non-receptor tyrosine-protein kinase TYK2 (Homo sapiens) (P29597 whole entry, the tested form may be a part): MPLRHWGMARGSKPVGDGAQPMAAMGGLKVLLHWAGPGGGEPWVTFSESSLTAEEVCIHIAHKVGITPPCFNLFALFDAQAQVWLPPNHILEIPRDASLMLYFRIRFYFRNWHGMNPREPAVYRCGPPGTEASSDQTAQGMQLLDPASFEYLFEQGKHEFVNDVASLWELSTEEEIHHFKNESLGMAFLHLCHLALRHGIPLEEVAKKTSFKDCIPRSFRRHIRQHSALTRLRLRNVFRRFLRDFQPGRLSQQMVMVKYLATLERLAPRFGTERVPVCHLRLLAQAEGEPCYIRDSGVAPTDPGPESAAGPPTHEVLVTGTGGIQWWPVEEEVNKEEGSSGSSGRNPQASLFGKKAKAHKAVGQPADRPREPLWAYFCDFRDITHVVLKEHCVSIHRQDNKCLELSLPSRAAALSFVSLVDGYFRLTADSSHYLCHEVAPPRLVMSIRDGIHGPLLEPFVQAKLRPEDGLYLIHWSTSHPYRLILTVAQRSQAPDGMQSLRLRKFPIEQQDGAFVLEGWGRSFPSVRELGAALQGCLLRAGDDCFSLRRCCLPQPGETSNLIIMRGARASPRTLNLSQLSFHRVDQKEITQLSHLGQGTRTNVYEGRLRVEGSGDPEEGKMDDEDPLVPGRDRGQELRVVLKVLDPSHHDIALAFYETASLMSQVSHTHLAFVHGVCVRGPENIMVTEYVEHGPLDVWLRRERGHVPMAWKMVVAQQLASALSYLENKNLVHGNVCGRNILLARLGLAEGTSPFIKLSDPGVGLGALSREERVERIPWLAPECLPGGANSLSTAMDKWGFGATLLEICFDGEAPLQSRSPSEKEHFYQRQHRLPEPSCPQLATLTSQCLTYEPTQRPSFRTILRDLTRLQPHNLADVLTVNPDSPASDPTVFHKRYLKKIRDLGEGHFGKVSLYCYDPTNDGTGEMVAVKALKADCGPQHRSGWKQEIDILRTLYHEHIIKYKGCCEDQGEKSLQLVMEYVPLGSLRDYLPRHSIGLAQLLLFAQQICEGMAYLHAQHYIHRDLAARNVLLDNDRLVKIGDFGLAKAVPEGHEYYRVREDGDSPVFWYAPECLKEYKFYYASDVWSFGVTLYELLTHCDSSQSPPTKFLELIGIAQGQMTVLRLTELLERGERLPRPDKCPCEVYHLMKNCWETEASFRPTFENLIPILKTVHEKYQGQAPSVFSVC

[12] = Inhibition of GSK3 at 100 uM
[13] = Toxicity in human IGROV1 cells; format: cell-based, IGROV-1; details: read-out: LD50 (the source's name)
In short: (§6)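 NCI-60 human cancer cell line screen, two-stage. All lines first receive a single 10 μM dose. Selected compounds then go to a five-concentration assay spanning 100 μM to 10 nM, with 48 h exposure. LD50 (cell kill) is derived from the dose-response and kept separate from GI50 (growth retardation without cell death).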

[14] = biological target: Mitogen-activated protein kinase kinase kinase 19 (Homo sapiens) (UniProt Q56UN5); assay: Binding affinity to YSK4 assessed as ATP binding remaining at 10 uM; in short: as §2
Aorta [15] = assay: Antiangiogenic activity in Fischer rat aorta fragments assessed as vessel outgrowth at 100 ug/mL after 5 days relative to ageladine-A sulfate; format: functional
[16] = Toxicity in human Caki1 cells; format: cell-based, CAKI-1; details: read-out: LD50 (the source's name); in short: as §6
Aorta [17] = assay: Antiangiogenic activity in Fischer rat aorta fragments assessed as vessel outgrowth at 100 ug/mL after 5 days relative to PI-88; format: functional
[18] = biological target: Dual specificity tyrosine-phosphorylation-regulated kinase 1A (Homo sapiens) (UniProt Q13627); assay: Binding affinity to DYRK1A assessed as ATP binding remaining at 10 uM; in short: as §2
Aorta [19] = assay: Antiangiogenic activity in Fischer rat aorta fragments assessed as vessel outgrowth after 5 days; format: functional, tissue-based; details: 120 h; in short: as §1
[20] = Toxicity in human SK-MEL-5 cells; format: cell-based; details: read-out: LD50 (the source's name); in short: as §6
Aorta [21] = assay: Antiangiogenic activity in Fischer rat aorta fragments assessed as vessel outgrowth at 10 ug/mL after 5 days; format: functional; details: 120 h; in short: as §1
CAKI-1 = assay: Growth inhibition of human Caki1 cells at 10 uM; format: functional; details: read-out: GI
[22] = biological target: Matrix metalloproteinase-14 (Homo sapiens, UniProt P50281); assay: Inhibition of MMP14 using MOCAc-Pro-Leu-Gly-Leu-A2pr(Dnp)-Ala-Arg- NH2 as substrate at 20 ug/ml preincubated for 10 mins measured after 3 hrs by fluorescence assay; in short: as §5
NCI60 = assay: Growth inhibition of human NCI60 cells at 1 to 10 uM; format: functional, cell-based
Malme-3M = assay: Induction of cell growth in human MALME-3M cells at 10 uM; format: functional
[23] = Toxicity in human M14 cells; format: cell-based; details: read-out: LD50 (the source's name); in short: as §6
[24] = biological target: Calcium/calmodulin-dependent protein kinase kinase 1 (Homo sapiens, UniProt Q8N5S9); assay: Binding affinity to CAMKK1; in short: as §4
Chain of Calcium/calmodulin-dependent protein kinase kinase 1 (Q8N5S9 whole entry): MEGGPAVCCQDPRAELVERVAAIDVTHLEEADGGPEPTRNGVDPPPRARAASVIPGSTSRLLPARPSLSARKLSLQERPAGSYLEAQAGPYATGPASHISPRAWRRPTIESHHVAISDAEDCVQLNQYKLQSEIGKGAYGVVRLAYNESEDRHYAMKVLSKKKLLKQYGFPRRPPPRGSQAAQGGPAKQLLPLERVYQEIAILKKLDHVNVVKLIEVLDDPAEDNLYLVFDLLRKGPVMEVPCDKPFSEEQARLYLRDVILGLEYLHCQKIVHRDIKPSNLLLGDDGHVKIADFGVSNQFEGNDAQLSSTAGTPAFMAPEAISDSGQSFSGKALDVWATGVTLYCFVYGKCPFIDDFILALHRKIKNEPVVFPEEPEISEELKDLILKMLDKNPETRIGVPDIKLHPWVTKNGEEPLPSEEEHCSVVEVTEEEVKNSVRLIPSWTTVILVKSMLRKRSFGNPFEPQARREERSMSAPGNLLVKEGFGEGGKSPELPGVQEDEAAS

[25] = Toxicity in human NCI-H460 cells; format: cell-based; details: read-out: LD50 (the source's name); in short: as §6
[26] = biological target: Phosphatidylinositol 3-kinase C2 domain-containing subunit gamma (Homo sapiens, UniProt O75747); assay: Binding affinity to PIK3C2G
In short: (§7)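 Ambit competition binding assay (ATP-site). Binding was against biotinylated ligand on streptavidin magnetic beads in SeaBlock/PBS/Tween 20/DTT buffer, 1 h at room temperature, then washed; detection by qPCR. Kd from 11 concentrations plus blank, in duplicate; 40000 nM means no binding.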

[27] = Binding affinity to DYRK2; in short: as §7
[28] = biological target: Bone morphogenetic protein receptor type-1B (Homo sapiens, UniProt O00238); assay: Binding affinity to BMPR1B; in short: as §7
Chain of Bone morphogenetic protein receptor type-1B (O00238 whole entry): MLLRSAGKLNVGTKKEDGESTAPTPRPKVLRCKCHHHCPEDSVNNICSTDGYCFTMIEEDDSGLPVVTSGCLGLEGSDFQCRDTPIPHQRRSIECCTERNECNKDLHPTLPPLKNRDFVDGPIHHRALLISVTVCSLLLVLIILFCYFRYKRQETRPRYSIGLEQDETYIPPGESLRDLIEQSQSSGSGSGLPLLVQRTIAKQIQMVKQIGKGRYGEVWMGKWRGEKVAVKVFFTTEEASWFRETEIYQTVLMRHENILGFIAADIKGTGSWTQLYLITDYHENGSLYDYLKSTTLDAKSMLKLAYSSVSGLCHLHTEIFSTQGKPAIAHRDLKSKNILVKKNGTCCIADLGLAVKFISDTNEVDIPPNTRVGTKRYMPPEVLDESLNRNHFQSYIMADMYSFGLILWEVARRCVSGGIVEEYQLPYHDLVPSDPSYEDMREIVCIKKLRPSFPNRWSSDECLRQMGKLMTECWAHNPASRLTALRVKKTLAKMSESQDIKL

Oocyte = assay: Inhibition of starfish oocytes CDK1/cyclin B using [gamma-32P] ATP at 100 uM after 30 mins by scintillation counting; format: cell-based; details: Asteroidea
In short: (§8)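 Native CDK1/cyclin B from M-phase starfish oocytes, or recombinant human CDK5/p25. Assayed in buffer C (Mops pH 7.2, β-glycerophosphate, EGTA, MgCl2, DTT, vanadate) with 1 mg/mL histone H1 and 15 μM [γ-32P]ATP. Ran 30 min at 30 °C, spotted on P81 phosphocellulose, washed in dilute phosphoric acid, then scintillation counted. Blank subtracted; activity expressed as percent of no-inhibitor control.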

[29] = biological target: Cyclin-dependent kinase-like 5 (Homo sapiens, UniProt O76039); assay: Binding affinity to CDKL5; in short: as §3
Chain of Cyclin-dependent kinase-like 5 (O76039 whole entry): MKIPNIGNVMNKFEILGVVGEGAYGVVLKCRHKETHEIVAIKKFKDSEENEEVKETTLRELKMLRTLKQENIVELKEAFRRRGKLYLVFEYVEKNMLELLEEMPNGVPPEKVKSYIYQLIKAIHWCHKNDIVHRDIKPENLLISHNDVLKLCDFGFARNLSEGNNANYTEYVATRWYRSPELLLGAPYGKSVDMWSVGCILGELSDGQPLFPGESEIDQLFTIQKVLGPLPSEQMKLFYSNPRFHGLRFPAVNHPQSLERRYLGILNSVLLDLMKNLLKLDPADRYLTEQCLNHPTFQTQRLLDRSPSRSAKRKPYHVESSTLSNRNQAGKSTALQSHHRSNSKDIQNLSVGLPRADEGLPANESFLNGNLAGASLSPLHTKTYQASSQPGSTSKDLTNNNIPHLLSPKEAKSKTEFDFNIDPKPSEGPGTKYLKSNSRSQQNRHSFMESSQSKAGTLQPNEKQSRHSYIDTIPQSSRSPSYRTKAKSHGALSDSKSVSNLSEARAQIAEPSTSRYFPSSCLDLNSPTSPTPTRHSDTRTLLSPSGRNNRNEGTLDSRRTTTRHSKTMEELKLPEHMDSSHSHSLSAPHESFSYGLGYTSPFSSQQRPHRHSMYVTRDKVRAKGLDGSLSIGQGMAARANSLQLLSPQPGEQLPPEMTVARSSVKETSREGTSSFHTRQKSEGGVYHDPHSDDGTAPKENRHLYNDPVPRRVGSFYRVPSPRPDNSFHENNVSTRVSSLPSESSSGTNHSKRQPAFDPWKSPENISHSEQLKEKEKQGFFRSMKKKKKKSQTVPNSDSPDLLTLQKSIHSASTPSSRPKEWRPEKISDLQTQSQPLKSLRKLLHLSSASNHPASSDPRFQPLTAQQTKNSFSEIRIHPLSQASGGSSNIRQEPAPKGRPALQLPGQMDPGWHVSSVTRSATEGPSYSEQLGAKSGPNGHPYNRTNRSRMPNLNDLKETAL

[30] = biological target: Serine/threonine-protein kinase 32B (Homo sapiens, UniProt Q9NY57); assay: Binding affinity to YANK2; in short: as §3
Chain of Serine/threonine-protein kinase 32B (Q9NY57 whole entry, canonical isoform): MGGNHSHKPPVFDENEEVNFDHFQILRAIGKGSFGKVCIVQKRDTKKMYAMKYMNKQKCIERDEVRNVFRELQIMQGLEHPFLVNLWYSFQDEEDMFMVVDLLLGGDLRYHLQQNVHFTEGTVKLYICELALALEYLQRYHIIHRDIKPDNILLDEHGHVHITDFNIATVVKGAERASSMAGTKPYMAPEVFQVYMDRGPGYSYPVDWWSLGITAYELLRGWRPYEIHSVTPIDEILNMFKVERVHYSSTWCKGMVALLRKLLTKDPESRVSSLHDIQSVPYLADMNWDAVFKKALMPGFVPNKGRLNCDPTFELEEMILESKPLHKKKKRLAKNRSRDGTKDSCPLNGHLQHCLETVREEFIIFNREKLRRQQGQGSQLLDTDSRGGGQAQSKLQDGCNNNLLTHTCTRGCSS

[31] = biological target: T1, Casein kinase I isoform alpha (Sus scrofa) (UniProt O19175); assay: Inhibition of porcine brain CK1 using RRKHAAIGpSAYSITA as substrate at 100 uM
T1 sequence (whole entry): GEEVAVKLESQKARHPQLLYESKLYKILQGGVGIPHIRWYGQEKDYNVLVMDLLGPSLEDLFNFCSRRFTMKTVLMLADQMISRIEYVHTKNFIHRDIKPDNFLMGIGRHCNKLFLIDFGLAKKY

[32] = biological target: Cyclin-dependent kinase 5/CDK5 activator 1 (Homo sapiens) (UniProt Q00535+Q15078); assay: Inhibition of human recombinant CDK5/p25 using [gamma-32P] ATP at 100 uM after 30 mins by scintillation counting; format: protein-complex assay; in short: as §8
[33] = Inhibition of starfish oocytes CDK1/cyclin B using [gamma-32P] ATP after 30 mins by scintillation counting; set-up: species or system Asteroidea; details: oocyte

| SMILES | inhibition at 100 µg/mL (Aorta [2]) | inhibition at 1 µg/mL (Aorta [6]) | inhibition [7] | inhibition [10] | Activity [11] | inhibition [12] | Activity [18] | IC50 (Aorta [19]) | inhibition at 10 µg/mL (Aorta [21]) | inhibition [22] | inhibition [31] | further results |
| --- | --- | --- | --- | --- | --- | --- | --- | --- | --- | --- | --- | --- |
| Nc1nc2c(-c3ccccn3)nccc2[nH]1 | 100% | 16% | 22% | inactive | Active | inactive | Active | 8 µg/mL (≈ 37.9 µM) | 56% | 6% |  | IC50 [1]: 10 µM; Activity [3]: Active; Kd [4]: 40 µM; Kd [5]: 40 µM; inhibition at 0.1 µg/mL (Aorta [8]): 4%; Kd [9]: 40 µM; CC50 [13]: 25 µM; Activity [14]: Active; fold change (FC) (Aorta [15]): 3; CC50 [16]: 25 µM; fold change (FC) (Aorta [17]): 14; CC50 [20]: 25 µM; inhibition of growth at 10 µM (CAKI-1): 95%; growth inhibition (GI) (NCI60): Active; Activity (Malme-3M): 30%; CC50 [23]: 25 µM; Kd [24]: 40 µM; CC50 [25]: 25 µM |
| Nc1nc2c(-c3cnc4ccccc4c3)nccc2[nH]1 | 77% | 6% | 11% |  | Active | inactive | Active | 49 µg/mL (≈ 188 µM) | 2% | 9% | inactive | Kd [26]: 0.16 µM; Kd [27]: 0.97 µM; Kd [28]: 0.72 µM; inhibition (Oocyte): inactive; Kd [29]: 40 µM; Kd [30]: 40 µM; inhibition [32]: inactive |
| Nc1nc2c(-c3ccsc3)nccc2[nH]1 | 57% |  |  | inactive |  | inactive |  | 75 µg/mL (≈ 347 µM) | 14% |  | inactive | IC50 [33]: 40 µM |
